Measurements published in ChEMBL document CHEMBL1759916, “Bicyclo[2.2.2]octyltriazole inhibitors of 11β-hydoxysteroid dehydrogenase type 1. Pharmacological agents for the treatment of metabolic syndrome” (Bioorg Med Chem Lett, 2011).

Columns and labels:
Mus musculus [1] = assay: Inhibition of 11beta-HSD1 in ICR mouse assessed as inhibition of conversion of [3H]-cortisone to [3H]-cortisol at 10 mg/kg, po administered 16 hrs before [3H]-cortisone challenge; assay type: functional
In short: (§1)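 Mouse pharmacodynamic model. Compound given 10 mg/kg PO, then 3H-cortisone by tail vein injection 1, 4 or 16 h after dosing. […] Plasma compound levels were measured after the PD studies.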

Mus musculus [2] = assay: Inhibition of 11beta-HSD1 in ICR mouse assessed as inhibition of conversion of [3H]-cortisone to [3H]-cortisol at 10 mg/kg, po administered 4 hrs before [3H]-cortisone challenge; assay type: functional; in short: as §1
[3] = target: 11-beta-hydroxysteroid dehydrogenase 1 (Mus musculus, UniProt P50172); assay: Inhibition of mouse 11beta-HSD1 expressed in CHO-K1 cells assessed as conversion of [3H]-cortisone to [3H]-cortisol by scintillation proximity assay; assay type: cell-based
Chain of 11-beta-hydroxysteroid dehydrogenase 1 (Mus musculus, UniProt P50172) (P50172 whole entry): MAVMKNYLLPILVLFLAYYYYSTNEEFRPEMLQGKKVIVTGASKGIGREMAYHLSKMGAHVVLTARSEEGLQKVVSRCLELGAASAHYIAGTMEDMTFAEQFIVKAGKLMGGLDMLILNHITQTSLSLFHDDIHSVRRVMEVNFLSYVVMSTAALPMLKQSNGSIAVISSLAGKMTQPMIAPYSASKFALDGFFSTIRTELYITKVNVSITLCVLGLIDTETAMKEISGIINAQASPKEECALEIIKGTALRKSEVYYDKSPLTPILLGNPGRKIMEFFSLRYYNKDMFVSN

[4] = target: T1, 11-beta-hydroxysteroid dehydrogenase type 2 (Mus musculus, UniProt P51661); assay: Inhibition of mouse 11beta-HSD2 expressed in CHO-K1 cells assessed as conversion of [3H]-cortisol to [3H]-cortisone by scintillation proximity assay; assay type: cell-based
T1 sequence (P51661 whole entry): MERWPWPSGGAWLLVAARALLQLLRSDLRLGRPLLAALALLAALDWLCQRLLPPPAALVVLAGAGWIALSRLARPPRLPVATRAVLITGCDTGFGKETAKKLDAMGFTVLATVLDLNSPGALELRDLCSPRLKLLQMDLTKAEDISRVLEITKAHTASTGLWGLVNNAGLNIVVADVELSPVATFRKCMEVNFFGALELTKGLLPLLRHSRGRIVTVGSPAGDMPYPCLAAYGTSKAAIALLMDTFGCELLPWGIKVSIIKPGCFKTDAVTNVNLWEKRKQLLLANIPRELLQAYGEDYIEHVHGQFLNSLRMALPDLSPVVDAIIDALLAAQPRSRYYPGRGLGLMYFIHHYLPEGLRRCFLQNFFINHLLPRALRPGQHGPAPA
In short: (§2)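 Scintillation proximity assay (SPA). IC50 values are the average of two determinations.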

[5] = target: 11-beta-hydroxysteroid dehydrogenase 1 (Homo sapiens, UniProt P28845); assay: Inhibition of human 11beta-HSD1 expressed in CHO-K1 cells assessed as conversion of [3H]-cortisone to [3H]-cortisol by scintillation proximity assay; assay type: cell-based; in short: as §2
Chain of 11-beta-hydroxysteroid dehydrogenase 1 (Homo sapiens, UniProt P28845) (P28845 whole entry): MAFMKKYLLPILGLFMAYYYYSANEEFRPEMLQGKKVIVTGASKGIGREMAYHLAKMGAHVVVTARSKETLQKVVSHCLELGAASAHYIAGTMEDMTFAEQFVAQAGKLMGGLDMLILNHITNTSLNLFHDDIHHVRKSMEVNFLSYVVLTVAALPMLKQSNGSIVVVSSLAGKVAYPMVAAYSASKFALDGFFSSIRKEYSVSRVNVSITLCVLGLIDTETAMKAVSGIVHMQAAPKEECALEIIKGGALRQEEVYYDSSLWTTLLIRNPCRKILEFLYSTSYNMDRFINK

[6] = target: T2, 11-beta-hydroxysteroid dehydrogenase type 2 (Homo sapiens, UniProt P80365); assay: Inhibition of human 11beta-HSD2 expressed in CHO-K1 cells assessed as conversion of [3H]-cortisol to [3H]-cortisone by scintillation proximity assay; assay type: cell-based
T2 sequence (P80365 whole entry): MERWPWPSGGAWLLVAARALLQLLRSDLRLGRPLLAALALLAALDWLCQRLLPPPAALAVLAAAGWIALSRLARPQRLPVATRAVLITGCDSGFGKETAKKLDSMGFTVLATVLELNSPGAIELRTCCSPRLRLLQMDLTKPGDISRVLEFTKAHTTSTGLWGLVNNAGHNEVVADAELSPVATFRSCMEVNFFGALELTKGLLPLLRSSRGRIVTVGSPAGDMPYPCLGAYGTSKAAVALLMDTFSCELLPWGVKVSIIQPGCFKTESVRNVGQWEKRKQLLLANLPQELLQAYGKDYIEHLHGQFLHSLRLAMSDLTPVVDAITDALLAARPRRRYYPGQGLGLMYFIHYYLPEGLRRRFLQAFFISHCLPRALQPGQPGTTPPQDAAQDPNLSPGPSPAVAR

[7] = Clearance in C57 mouse at 2 mg/kg, iv; assay type: ADME, organism-based; set-up: dose 2 mg/kg, route intravenous; settings: in vivo
In short: (§3)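 Mouse PK from 2 mg/kg IV and 10 mg/kg oral dosing. The PO AUC is reported normalized to dose.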

[8] = Bioavailability in C57 mouse at 2 mg/kg, iv and 10 mg/kg, po; assay type: ADME, organism-based; settings: in vivo; in short: as §3

Molecule `Cn1c(-c2ccccc2C(F)(F)F)nnc1C12CCC(COc3ccc(S(C)(=O)=O)cc3)(CC1)CC2` has an inhibition in vivo at 10 mg/kg (Mus musculus [1]) of 28%, an inhibition in vivo at 10 mg/kg (Mus musculus [2]) of 79% and an IC50 [3] of 2 nM. For the same molecule, the IC50 [4] was greater than 4000 nM, the IC50 [5] was 1 nM and the IC50 [6] was greater than 4000 nM.

Work on `CC(O)CCCC12CCC(c3nnc(-c4ccccc4C(F)(F)F)n3C)(CC1)CC2` (configuration not stated) yielded an inhibition in vivo at 10 mg/kg (Mus musculus [2]) of 97%, an IC50 [3] of 1.7 nM and an IC50 [4] greater than 4000 nM. It also gave an IC50 [5] of less than 1 nM, an IC50 [6] greater than 1000 nM and a clearance [7] of 88 mL/min/kg. The bioavailability [8] was 21%.

Molecule `CCS(=O)(=O)CCCCC12CCC(c3nnc(-c4ccccc4C(F)(F)F)n3C)(CC1)CC2` has an inhibition in vivo at 10 mg/kg (Mus musculus [1]) of 58%, an inhibition in vivo at 10 mg/kg (Mus musculus [2]) of 90% and an IC50 [3] of 1.8 nM. It also gave an IC50 [4] greater than 4000 nM, an IC50 [5] of 1.6 nM and an IC50 [6] greater than 4000 nM.

Molecule `Cn1c(-c2ccccc2C(F)(F)F)nnc1C12CCC(CNS(C)(=O)=O)(CC1)CC2` has an inhibition in vivo at 10 mg/kg (Mus musculus [1]) of 27%, an inhibition in vivo at 10 mg/kg (Mus musculus [2]) of 73% and an IC50 [3] of 4 nM. It also gave an IC50 [4] greater than 4000 nM, an IC50 [5] of 30 nM and an IC50 [6] greater than 4000 nM.

With `Cn1c(-c2ccccc2C(F)(F)F)nnc1C12CCC(CCCC(C)(F)F)(CC1)CC2` the inhibition in vivo at 10 mg/kg (Mus musculus [1]) was 94%, the inhibition in vivo at 10 mg/kg (Mus musculus [2]) was 99% and the IC50 [3] was less than 1 nM. The IC50 [4] was greater than 4000 nM, the IC50 [5] was less than 1 nM and the IC50 [6] was greater than 4000 nM. The clearance [7] was 14 mL/min/kg and the bioavailability [8] was 36%.

`Cn1c(-c2ccccc2C(F)(F)F)nnc1C12CCC(CCS(=O)(=O)C(F)(F)F)(CC1)CC2` gave an inhibition in vivo at 10 mg/kg (Mus musculus [1]) of 78%, an inhibition in vivo at 10 mg/kg (Mus musculus [2]) of 81% and an IC50 [3] of 2.2 nM. It also gave an IC50 [4] greater than 4000 nM, an IC50 [5] of 6.1 nM and an IC50 [6] greater than 4000 nM.

In the case of `Cn1c(-c2ccccc2C(F)(F)F)nnc1C12CCC(CCS(=O)(=O)C(C)(C)C)(CC1)CC2`, the inhibition in vivo at 10 mg/kg (Mus musculus [1]) is reported as 10%, the inhibition in vivo at 10 mg/kg (Mus musculus [2]) is reported as 65% and the IC50 [3] is reported as 6.3 nM. For the same molecule, the IC50 [4] was greater than 4000 nM, the IC50 [5] was 5.4 nM and the IC50 [6] was greater than 4000 nM.

With `CC(C)S(=O)(=O)CCC12CCC(c3nnc(-c4ccccc4C(F)(F)F)n3C)(CC1)CC2` the inhibition in vivo at 10 mg/kg (Mus musculus [1]) was 59%, the inhibition in vivo at 10 mg/kg (Mus musculus [2]) was 88% and the IC50 [3] was 3.6 nM. For the same molecule, the IC50 [4] was greater than 4000 nM, the IC50 [5] was 4.1 nM and the IC50 [6] was greater than 4000 nM.

Work on `CCS(=O)(=O)CCC12CCC(c3nnc(-c4ccccc4C)n3C)(CC1)CC2` yielded an inhibition in vivo at 10 mg/kg (Mus musculus [1]) of 30%, an inhibition in vivo at 10 mg/kg (Mus musculus [2]) of 86% and an IC50 [4] greater than 4000 nM. It also gave an IC50 [6] greater than 4000 nM.

`CCCCCC12CCC(c3nnc(-c4ccccc4C(F)(F)F)n3C)(CC1)CC2` showed an inhibition in vivo at 10 mg/kg (Mus musculus [2]) of 98%, an IC50 [4] greater than 4000 nM and an IC50 [5] of 1.8 nM. For the same molecule, the IC50 [6] was 1300 nM, the clearance [7] was 273 mL/min/kg and the bioavailability [8] was 20%.

For `Cn1c(-c2ccccc2C(F)(F)F)nnc1C12CCC(CCS(=O)(=O)CC(F)(F)F)(CC1)CC2`, the inhibition in vivo at 10 mg/kg (Mus musculus [1]) was 67%, the inhibition in vivo at 10 mg/kg (Mus musculus [2]) was 74% and the IC50 [3] was 1.5 nM. The IC50 [4] was greater than 4000 nM, the IC50 [5] was 3.7 nM and the IC50 [6] was 1600 nM.

`CCS(=O)(=O)CCCC12CCC(c3nnc(-c4ccccc4C(F)(F)F)n3C)(CC1)CC2` [MK-0736] showed an inhibition in vivo at 10 mg/kg (Mus musculus [1]) of 63%, an inhibition in vivo at 10 mg/kg (Mus musculus [2]) of 92% and an IC50 [3] of 2.4 nM. The IC50 [4] was greater than 4000 nM, the IC50 [5] was 3.2 nM and the IC50 [6] was greater than 4000 nM.

Work on `CCS(=O)(=O)CCC12CCC(c3nnc(-c4ccc(O)cc4Cl)n3C)(CC1)CC2` yielded an inhibition in vivo at 10 mg/kg (Mus musculus [1]) of 14%, an inhibition in vivo at 10 mg/kg (Mus musculus [2]) of 26% and an IC50 [3] of 3 nM. It also gave an IC50 [4] greater than 4000 nM, an IC50 [5] of 2.8 nM and an IC50 [6] greater than 4000 nM.

For `CCS(=O)(=O)CCC12CCC(c3nnc(-c4cccc(Cl)c4)n3C)(CC1)CC2`, the IC50 [3] was 1100 nM, the IC50 [4] was greater than 4000 nM and the IC50 [5] was 900 nM. It also gave an IC50 [6] greater than 4000 nM.

For `CCCS(=O)(=O)CCC12CCC(c3nnc(-c4ccccc4C(F)(F)F)n3C)(CC1)CC2`, the inhibition in vivo at 10 mg/kg (Mus musculus [1]) was 47%, the inhibition in vivo at 10 mg/kg (Mus musculus [2]) was 89% and the IC50 [3] was 6.7 nM. The IC50 [4] was greater than 4000 nM, the IC50 [5] was 5.1 nM and the IC50 [6] was greater than 4000 nM.

For `CCS(=O)(=O)CC12CCC(c3nnc(-c4ccccc4C(F)(F)F)n3C)(CC1)CC2`, the inhibition in vivo at 10 mg/kg (Mus musculus [1]) was 80%, the inhibition in vivo at 10 mg/kg (Mus musculus [2]) was 94% and the IC50 [3] was 4 nM.
